Results on four molecules are retold here after ChEMBL document CHEMBL5104215, “Synthesis of full-length homodimer αD-VxXXB that targets human α7 nicotinic acetylcholine receptors” (RSC Med Chem, 2022).

The target in test [1] is T1, Neuronal acetylcholine receptor subunit alpha-7 (Homo sapiens, UniProt P36544). In words: Negative allosteric modulation activity at alpha7 nAChR in human SH-SY5Y cells assessed as inhibition of choline induced intracellular calcium by FLIPR assay. The test is classed as cell-based.
Test [2] concerns the target Acetylcholine-binding protein (Lymnaea stagnalis) (UniProt P58154). Kind of test: Displacement of [3H]-epibatidine from recombinant Lymnaea stagnalis Acetylcholine-binding protein assessed as inhibition of [3H]-epibatidine binding at 40 uM by radioligand saturation binding assay. In a few lines:
(§1)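 Saturation binding of [3H]-epibatidine to recombinantly expressed Ls-AChBP was run without peptide and with a fixed peptide concentration (20 μM or 40 μM, depending on the peptide). Data are means ± SEM of triplicates from three independent experiments.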

For test [3], the target named is T1, Neuronal acetylcholine receptor subunit alpha-7. Kind of test: Negative allosteric modulation activity at alpha7 nAChR in human SH-SY5Y cells assessed as fold change in inhibition of choline induced intracellular calcium by FLIPR assay relative to CTD(21-50). The conditions noted are these: filed as negative allosteric modulator. Format: cell-based.
In test [4] the target is Acetylcholine-binding protein (Lymnaea stagnalis) (UniProt P58154). In words: Displacement of [3H]-epibatidine from recombinant Lymnaea stagnalis Acetylcholine-binding protein assessed as fold change in inhibition of [3H]-epibatidine binding by radioligand binding assay relative to CTD(21-50). The conditions noted are these: filed as negative allosteric modulator. In a few lines: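 Competition binding: peptides displaced [3H]-epibatidine from recombinantly expressed Lymnaea stagnalis AChBP. IC50 came from concentration–response curves. The ratio is each peptide's IC50 divided by the IC50 of the CTD(21–50) reference. Data are means ± SEM of triplicates from three independent experiments.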

Test [5] shares this target. Kind of test: Displacement of [3H]-epibatidine from recombinant Lymnaea stagnalis Acetylcholine-binding protein assessed as inhibition of [3H]-epibatidine binding by radioligand saturation binding assay. The note with it: filed as negative allosteric modulator. In a few lines: as §1
Test [6] deals with Acetylcholine-binding protein (Lymnaea stagnalis, UniProt P58154). In words: Displacement of [3H]-epibatidine from recombinant Lymnaea stagnalis Acetylcholine-binding protein by radioligand binding assay. In a few lines: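 Competition binding: peptide concentration series against [3H]-epibatidine bound to recombinantly expressed Ls-AChBP; IC50 taken from concentration–response curves of displacement. Values are means ± SEM of triplicates from three independent experiments.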

In test [7] the target is Acetylcholine-binding protein (Lymnaea stagnalis) (UniProt P58154). In words: Displacement of [3H]-epibatidine from recombinant Lymnaea stagnalis Acetylcholine-binding protein assessed as inhibition of [3H]-epibatidine binding at 20 uM by radioligand saturation binding assay. In a few lines:
as §1

Calls of active or inactive are those of the source. No cut-off for these calls is given here. Positions of bridges follow the written chain, without caps; N, C: chain ends. Non-standard residues stand in square brackets, D forms with d. Residues, ends and D or L forms follow the SMILES beside them. Chains are numbered I, II in the order given. Nle = CCCC[C@H](N)C(=O)O

T1 sequence (P36544 whole entry): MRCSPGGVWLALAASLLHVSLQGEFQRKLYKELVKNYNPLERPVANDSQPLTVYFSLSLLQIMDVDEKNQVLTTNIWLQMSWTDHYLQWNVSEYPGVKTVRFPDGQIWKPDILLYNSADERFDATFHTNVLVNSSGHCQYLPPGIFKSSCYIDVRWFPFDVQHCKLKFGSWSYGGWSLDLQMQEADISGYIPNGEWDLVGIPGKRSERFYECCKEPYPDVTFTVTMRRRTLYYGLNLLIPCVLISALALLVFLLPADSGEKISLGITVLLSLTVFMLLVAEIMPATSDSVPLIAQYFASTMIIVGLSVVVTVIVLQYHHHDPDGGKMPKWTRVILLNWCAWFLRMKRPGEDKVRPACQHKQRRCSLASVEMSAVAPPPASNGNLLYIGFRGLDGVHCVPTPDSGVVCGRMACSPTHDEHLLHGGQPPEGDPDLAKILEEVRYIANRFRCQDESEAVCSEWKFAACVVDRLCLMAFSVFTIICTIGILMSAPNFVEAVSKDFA
Acetylcholine-binding protein (Lymnaea stagnalis), sequence (P58154 whole entry): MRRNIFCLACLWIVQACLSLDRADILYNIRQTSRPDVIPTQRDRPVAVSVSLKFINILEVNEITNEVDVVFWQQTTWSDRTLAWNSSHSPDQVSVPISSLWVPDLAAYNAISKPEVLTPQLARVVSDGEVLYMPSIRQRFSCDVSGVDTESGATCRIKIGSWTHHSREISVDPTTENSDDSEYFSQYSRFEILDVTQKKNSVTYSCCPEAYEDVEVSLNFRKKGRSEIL
Acetylcholine-binding protein, sequence (P58154 whole entry): as above

As to `CCCC[C@@H]1N[C@@H](CO)C(=O)NCC(=O)N[C@H]2CSSC[C@@H]3NC(=O)[C@H](C(C)C)NC(=O)[C@H](Cc4ccc(O)cc4)NC(=O)[C@H](Cc4cnc[nH]4)NC(=O)[C@H](Cc4c[nH]c5ccccc45)NC(=O)[C@H](CCCNC(=N)N)NC(=O)[C@H](CCCNC(=N)N)NC(=O)CNC(=O)[C@H](Cc4cnc[nH]4)NC(=O)CNC(=O)[C@@H]4CSSC[C@H](NC(=O)[C@@H]5CCCN5C(=O)[C@H](CCCNC(=N)N)NC(=O)[C@H](CC(N)=O)NC(=O)CNC(=O)[C@H](CSSC[C@H](NC(=O)[C@@H]5CCCN5C(=O)CN)C(=O)N[C@@H](CO)C(=O)N4)NC(=O)[C@H]([C@@H](C)O)NC3=O)C(=O)N[C@@H](CSSC[C@@H](C(=O)O)NC(=O)[C@H](CCCNC(=N)N)NC(=O)[C@H]([C@@H](C)O)NC(=O)[C@H](CCCNC(=N)N)N[C@@H](CCCC)C(=O)NC2=O)C(=O)NC1=O`, the IC50 stood at 0.023 µM in test [1] and 10 µM in test [6]. For the same molecule, the inhibition in test [2] is 29%. In addition, the fold change (FC) worked out at 8 in test [3] and 2 in test [4]. The result in test [5] was Active.
For `CCCC[C@@H]1NC(=O)[C@H](CO)NC(=O)CNC(=O)[C@@H](NC(=O)[C@H](CCCC)NC(=O)[C@H](CCCNC(=N)N)NC(=O)[C@@H](N)[C@@H](C)O)CSSC[C@@H]2NC(=O)[C@H]([C@@H](C)O)NC(=O)[C@@H]3CSSC[C@@H](C(=O)N4CCC[C@H]4C(=O)NCC(=O)O)NC(=O)[C@H](CO)NC(=O)[C@H](CSSC[C@H](NC(=O)[C@H](CO)NC1=O)C(=O)N1CCC[C@H]1C(=O)N[C@@H](CCCNC(=N)N)C(=O)N[C@@H](CC(N)=O)C(=O)NCC(=O)N3)NC(=O)CNC(=O)[C@H](Cc1cnc[nH]1)NC(=O)CNC(=O)[C@H](CCCNC(=N)N)NC(=O)[C@H](CCCNC(=N)N)NC(=O)[C@H](Cc1c[nH]c3ccccc13)NC(=O)[C@H](Cc1cnc[nH]1)NC(=O)[C@H](Cc1ccc(O)cc1)NC(=O)[C@H](C(C)C)NC2=O` (H-TR[Nle]CGS[Nle]SCPRNGCTCVYHWRRGHGCSCPG-OH; disulfide 4-16, 9-26, 14-28), the values for the IC50 in test [1] and in test [6] were 0.176 µM and 20 µM, respectively. For the same molecule, in test [5], the outcome was Active. Also, in test [7], the inhibition was determined as 20%.
For the molecule `CC[C@H](C)[C@@H]1NC(=O)[C@H](CC(N)=O)NC(=O)[C@H]([C@@H](C)O)NC(=O)[C@H](CCCNC(=N)N)NC(=O)[C@H](CC(=O)O)NC(=O)[C@H](CO)NC(=O)[C@@H]2CCCN2C(=O)[C@H](Cc2c[nH]c3ccccc23)NC(=O)CNC(=O)[C@H](CCCNC(=N)N)NC(=O)[C@@H](N)CSSC[C@H](N)C(=O)N[C@@H]([C@@H](C)CC)C(=O)N[C@@H]([C@@H](C)CC)C(=O)N[C@@H](CC(N)=O)C(=O)N[C@@H]([C@@H](C)O)C(=O)N[C@@H](CCCNC(=N)N)C(=O)N[C@@H](CC(=O)O)C(=O)N[C@@H](CO)C(=O)N2CCC[C@H]2C(=O)N[C@@H](Cc2c[nH]c3ccccc23)C(=O)NCC(=O)N[C@@H](CCCNC(=N)N)C(=O)N[C@H](C(=O)O)CSSC[C@@H](C(=O)O)NC(=O)[C@H]([C@@H](C)CC)NC1=O` (I: H-CIINTRDSPWGRC-OH / II: H-CRGWPSDRTNIIC-OH; disulfide I:1-II:1, I:13-II:13), in test [1], the IC50 came out at 46 µM.
On the same count and under the same terms, for `CC[C@H](C)[C@@H]1NC(=O)[C@H](CC(N)=O)NC(=O)[C@H]([C@@H](C)O)NC(=O)[C@H](CCCNC(=N)N)NC(=O)[C@H](CC(=O)O)NC(=O)[C@H](CO)NC(=O)[C@@H]2CCCN2C(=O)[C@H](Cc2c[nH]c3ccccc23)NC(=O)CNC(=O)[C@H](CCCNC(=N)N)NC(=O)[C@@H](N)CSSC[C@H](NC(=O)[C@H](CCC(=O)O)NC(=O)[C@H](CO)NC(=O)[C@H](CCC(=O)O)NC(=O)[C@H](CC(=O)O)NC(=O)[C@@H](N)CC(=O)O)C(=O)N[C@@H]([C@@H](C)CC)C(=O)N[C@@H]([C@@H](C)CC)C(=O)N[C@@H](CC(N)=O)C(=O)N[C@@H]([C@@H](C)O)C(=O)N[C@@H](CCCNC(=N)N)C(=O)N[C@@H](CC(=O)O)C(=O)N[C@@H](CO)C(=O)N2CCC[C@H]2C(=O)N[C@@H](Cc2c[nH]c3ccccc23)C(=O)NCC(=O)N[C@@H](CCCNC(=N)N)C(=O)N[C@H](C(=O)O)CSSC[C@@H](C(=O)N[C@@H](CCC(=O)O)C(=O)N[C@@H](CO)C(=O)N[C@@H](CCC(=O)O)C(=O)N[C@@H](CC(=O)O)C(=O)N[C@@H](CC(=O)O)C(=O)O)NC(=O)[C@H]([C@@H](C)CC)NC1=O` (I: H-CRGWPSDRTNIICESEDD-OH / II: H-DDESECIINTRDSPWGRC-OH; disulfide I:1-II:6, I:13-II:18) the value was 35 µM.
